# According to ChEMBL document CHEMBL1127635, “Thiopyrano[2,3,4-cd]indoles as 5-lipoxygenase inhibitors: synthesis, biological profile, and resolution of 2-[2-[1-(4-chlorobenzyl)-4-methyl-6-[(5-phenylpyridin-2-yl)methoxy]-4,5 -dihydro-1H-thiopyrano[2,3,4-cd]indol-2-yl]ethoxy]butanoic acid” (J Med Chem, 1994):
# How the values were obtained:
# [1] = Bioavailability in rat (dose 5 mg/kg i.v.); type: ADME, organism-based; conditions: in vivo, iv
# Procedure, shortened: (§1)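 Rat plasma profiles after dosing the sodium salts either orally at 20 mg/kg in 1% methocel or iv at 5 mg/kg in PEG 200. Bioavailability is calculated as AUCpo/4 × AUCiv.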
# Homo sapiens [2] = species: Homo sapiens; assay: Effect on production of LTB4 in human polymorphonuclear leukocytes; type: functional
# Procedure, shortened: (§2)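 LTB4 biosynthesis measured in human polymorphonuclear leukocytes activated with Ca2+ ionophore.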
# Rattus norvegicus [3] = assay: Tested for percentage inhibition of dyspnea (0.5 mg/kg po using methocel) by in vivo in hyperactive rat after 4 hours pretreatment; type: functional
# Procedure, shortened: (§3)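 Inbred hyperreactive rats pretreated with methysergide 3 mg/kg iv. Drug given at 0.5 mg/kg po in methocel before ovalbumin challenge. Read-out is % inhibition of dyspnea duration versus litter-mate-matched vehicle controls, n = 6.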
# [4] = target: T1, Polyunsaturated fatty acid 5-lipoxygenase (Homo sapiens, UniProt P09917); assay: In vitro inhibition of human 5-Lipoxygenase.
# T1 sequence (P09917 whole entry): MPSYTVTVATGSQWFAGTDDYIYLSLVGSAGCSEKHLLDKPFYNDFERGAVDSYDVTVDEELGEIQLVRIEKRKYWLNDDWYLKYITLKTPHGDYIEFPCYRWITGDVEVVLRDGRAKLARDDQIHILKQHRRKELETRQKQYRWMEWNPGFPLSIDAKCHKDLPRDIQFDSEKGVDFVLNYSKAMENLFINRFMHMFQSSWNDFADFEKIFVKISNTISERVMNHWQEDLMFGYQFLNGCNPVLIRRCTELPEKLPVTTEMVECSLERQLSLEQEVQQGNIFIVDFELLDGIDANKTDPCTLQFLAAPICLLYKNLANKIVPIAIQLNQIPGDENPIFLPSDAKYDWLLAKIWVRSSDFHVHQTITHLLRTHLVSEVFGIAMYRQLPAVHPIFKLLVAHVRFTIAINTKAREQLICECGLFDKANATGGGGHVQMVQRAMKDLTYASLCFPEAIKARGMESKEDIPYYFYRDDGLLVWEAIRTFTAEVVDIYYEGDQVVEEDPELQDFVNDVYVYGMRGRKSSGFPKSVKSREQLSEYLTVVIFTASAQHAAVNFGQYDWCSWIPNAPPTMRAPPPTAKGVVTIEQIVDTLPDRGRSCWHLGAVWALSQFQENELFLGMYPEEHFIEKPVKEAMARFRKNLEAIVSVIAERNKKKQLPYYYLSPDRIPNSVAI
# Procedure, shortened: (§4)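 Spectrophotometric assay following 5-H(P)ETE production by the 100000g supernatant (S100) fraction of insect cells overexpressing human 5-LO.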
# [5] = Tmax value in rat plasma when administered 20 mg/kg perorally; type: ADME, organism-based; design: dose 20 mg/kg, route oral; conditions: po; procedure, shortened: as §1
# Rattus norvegicus [6] = assay: Tested for percentage inhibition of dyspnea (0.5 mg/kg po using methocel) by in vivo in hyperactive rat after 2 hours pretreatment; type: functional; procedure, shortened: as §3
# [7] = Cmax value in rat plasma when administered 20 mg/kg perorally; type: ADME, organism-based; design: dose 20 mg/kg, route oral; conditions: po; procedure, shortened: as §1
# [8] = target: T1, Polyunsaturated fatty acid 5-lipoxygenase; assay: Tested against 5-lipoxygenase; procedure, shortened: as §4
# Homo sapiens [9] = species: Homo sapiens; assay: (§5) Effect on production of LTB4 in human polymorphonuclear (HPMN) leukocytes; type: functional; procedure, shortened: as §2
# Rattus norvegicus [10] = species: Rattus norvegicus; assay: Tested for effective inhibition of LTB4 with an 8 hr pretreatment; type: functional
# [11] = Tested for inhibition of Ascaris antigen induced bronchoconstriction in the conscious squirrel monkey at 0.1 mg/kg dose (changes in dynamic compliance); type: functional
# Procedure, shortened: (§6)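 Allergic conscious squirrel monkeys pretreated with drug for 4 h, then challenged with aerosolized Ascaris antigen (1:25 dilution). Airway resistance (RL) increase and dynamic compliance (Cdyn) decrease recorded; % inhibition versus control, mean ± SEM.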
# Rattus norvegicus [12] = assay: In vivo inhibition of LBT4 in a rat pleurisy model with a 6 h pretreatment time; type: functional
# Procedure, shortened: (§7)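 Male Sprague-Dawley rats given 0.4 mL of 0.5% carrageenan in saline intrapleurally 16 h before drug. Drug doses ranged from 3 to 0.3 mg/kg. Intrapleural calcium ionophore challenge 6 h after dosing. LTB4 in pleural exudate measured 1 h later; ED50 derived, n = 6/group.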
# [13] = Tested for inhibition of Ascaris antigen induced bronchoconstriction in the conscious squirrel monkey at 0.3 mg/kg dose (changes in dynamic compliance); type: functional; procedure, shortened: as §6
# [14] = Inhibition of Ascaris antigen induced bronchoconstriction in the conscious squirrel monkey at 0.1 mg/kg dose (Change in airway resistance); type: functional; procedure, shortened: as §6
# [15] = Inhibition of Ascaris antigen induced bronchoconstriction in the conscious squirrel monkey at 0.3 mg/kg dose (Change in airway resistance); type: functional; procedure, shortened: as §6
# Homo sapiens [16] = species: Homo sapiens; assay: Effect on production of LTB4 in human whole blood; type: functional
# Procedure, shortened: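 Human whole blood activated with ionophore A23187; inhibition of LTB4 biosynthesis assessed.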
# Homo sapiens [17] = species: Homo sapiens; assay: as §5
# Rattus norvegicus [18] = assay: In vivo inhibition of LTB4 biosynthesis in a rat pleurisy model with an 6 hr pretreatment time; type: functional; procedure, shortened: as §7
# [19] = Tested for inhibition of Ascaris antigen induced bronchoconstriction in the conscious squirrel monkey at 0.3 mg/kg dose (changes in the airway resistance(); type: functional; procedure, shortened: as §6
smiles,measurement,setting,value
CC1Cc2c(OCc3ccc(-c4ccccc4)cn3)ccc3c2c(c(CCOC(C)C(=O)O)n3Cc2ccc(Cl)cc2)S1 (stereo not given),bioavailability,[1],35%
same,IC50,Homo sapiens [2]; Homo sapiens,5 nM
same,Inhibition,Rattus norvegicus [3],2%
same,IC50,[4],20 nM
same,Tmax,[5],2 h
same,Inhibition,Rattus norvegicus [6],53%
same,Cmax,[7],3.8 µM
CC1Cc2c(OCc3ccc(-c4ccccc4)cn3)ccc3c2c(c(CCOCCC(=O)O)n3Cc2ccc(Cl)cc2)S1 (stereo not given),IC50,Homo sapiens [2]; Homo sapiens,11 nM
same,IC50,[4],105 nM
CC1Cc2c(OCc3ccc(-c4ccccc4)cn3)ccc3c2c(c(CCOCC(=O)O)n3Cc2ccc(Cl)cc2)S1 (stereo not given),IC50,Homo sapiens [2]; Homo sapiens,31 nM
CC[C@H](CSCc1c2c3c(c(OCc4ccc(-c5ccccc5)cn4)ccc3n1Cc1ccc(Cl)cc1)CC(C)S2)C(=O)O (stereo not given in full),IC50,Homo sapiens [2]; Homo sapiens,12 nM
same,IC50,[4],120 nM
CCC(OCCc1c2c3c(c(OCc4ccc(-c5ccccc5)cn4)ccc3n1Cc1ccc(Cl)cc1)CC(C)S2)C(=O)NS(C)(=O)=O (stereo not given),bioavailability,[1],72%
same,IC50,Homo sapiens [2]; Homo sapiens,6.5 nM
same,IC50,[4],20 nM
same,Tmax,[5],4 h
same,Cmax,[7],4 µM
CC1Cc2c(OCc3ccc(-c4ccccc4)cn3)ccc3c2c(c(COCC(=O)O)n3Cc2ccc(Cl)cc2)S1 (stereo not given),IC50,Homo sapiens [2]; Homo sapiens,17 nM
CC1Cc2c(OCc3ccc(-c4ccccc4)cn3)ccc3c2c(c(CCOC(C)c2nnn[nH]2)n3Cc2ccc(Cl)cc2)S1 (stereo not given),IC50,[8],60 nM
same,IC50,Homo sapiens [9],10 nM
CC(CC(=O)O)SCc1c2c3c(c(OCc4ccc(-c5ccccc5)cn4)ccc3n1Cc1ccc(Cl)cc1)CC(C)S2 (stereo not given),IC50,Homo sapiens [2]; Homo sapiens,50 nM
same,IC50,[4],70 nM
CC1Cc2c(OCc3ccc(-c4ccccc4)cn3)ccc3c2c(c(CCSC(C)C(=O)O)n3Cc2ccc(Cl)cc2)S1 (stereo not given),IC50,Homo sapiens [2]; Homo sapiens,17 nM
CCC(CSCc1c2c3c(c(OCc4ccc(-c5ccccc5)cn4)ccc3n1Cc1ccc(Cl)cc1)CC(C)S2)C(=O)O (stereo not given),IC50,Homo sapiens [2]; Homo sapiens,6 nM
CC1Cc2c(OCc3ccc(-c4ccccc4)cn3)ccc3c2c(c(CCNC(C)C(=O)O)n3Cc2ccc(Cl)cc2)S1 (stereo not given),IC50,Homo sapiens [2]; Homo sapiens,1100 nM
same,IC50,[4],4000 nM
CC1Cc2c(OCc3ccc(-c4ccccc4)cn3)ccc3c2c(c(CC(=O)N(C)C(C)C(=O)O)n3Cc2ccc(Cl)cc2)S1 (stereo not given),IC50,Homo sapiens [2]; Homo sapiens,200 nM
same,IC50,[4],300 nM
CC(=O)N(CCc1c2c3c(c(OCc4ccc(-c5ccccc5)cn4)ccc3n1Cc1ccc(Cl)cc1)CC(C)S2)C(C)C(=O)O (stereo not given),IC50,Homo sapiens [2]; Homo sapiens,113 nM
same,IC50,[4],900 nM
CC1Cc2c(OCc3ccc(-c4ccccc4)cn3)ccc3c2c(c(CC(C)(C)Cc2nnn[nH]2)n3Cc2ccc(Cl)cc2)S1 (stereo not given),ED50,Rattus norvegicus [10],1.9 mg/kg
same,IC50,Homo sapiens [9],8 nM
CC1Cc2c(OCc3ccc(-c4ccccc4)cn3)ccc3c2c(c(CSCC(C)C(=O)O)n3Cc2ccc(Cl)cc2)S1 (stereo not given),IC50,Homo sapiens [2]; Homo sapiens,20 nM
CC1Cc2c(OCc3ccc(-c4ccccc4)cn3)ccc3c2c(c(CCOC(C)C(=O)NS(C)(=O)=O)n3Cc2ccc(Cl)cc2)S1 (stereo not given),IC50,Homo sapiens [2]; Homo sapiens,4.5 nM
same,IC50,[4],22 nM
CC1Cc2c(OCc3ccc(-c4ccccc4)cn3)ccc3c2c(c(CCOC(C)(C)C(=O)O)n3Cc2ccc(Cl)cc2)S1 (stereo not given),IC50,Homo sapiens [2]; Homo sapiens,7 nM
same,IC50,[4],50 nM
CC1Cc2c(OCc3ccc(-c4ccccc4)cn3)ccc3c2c(c(COCCC(=O)O)n3Cc2ccc(Cl)cc2)S1 (stereo not given),IC50,Homo sapiens [2]; Homo sapiens,65 nM
same,IC50,[4],250 nM
CC[C@@H](CSCc1c2c3c(c(OCc4ccc(-c5ccccc5)cn4)ccc3n1Cc1ccc(Cl)cc1)CC(C)S2)C(=O)O (stereo not given in full),IC50,Homo sapiens [2]; Homo sapiens,7 nM
same,IC50,[4],40 nM
CC1Cc2c(OCc3ccc(-c4ccccc4)cn3)ccc3c2c(c(CSCC(=O)O)n3Cc2ccc(Cl)cc2)S1 (stereo not given),IC50,Homo sapiens [2]; Homo sapiens,15 nM
CC1Cc2c(OCc3ccc(-c4ccccc4)cn3)ccc3c2c(c(CSCCC(=O)O)n3Cc2ccc(Cl)cc2)S1 (stereo not given),IC50,Homo sapiens [2]; Homo sapiens,10 nM
same,IC50,[4],55 nM
CCC(OCCc1c2c3c(c(OCc4ccc(-c5ccccc5)cn4)ccc3n1Cc1ccc(Cl)cc1)CC(C)S2)C(=O)O (stereo in doubt; 14d),bioavailability,[1],88%
same,IC50,Homo sapiens [2],7 nM
same,inhibition in vivo at 0.1 mg/kg,[11],68%
same,ED50,Rattus norvegicus [12],0.65 mg/kg
same,Inhibition,Rattus norvegicus [3],51%
same,IC50,[4],22 nM
same,Tmax,[5],6 h
same,inhibition in vivo at 0.3 mg/kg,[13],100%
same,inhibition in vivo at 0.1 mg/kg,[14],89%
same,inhibition in vivo at 0.3 mg/kg,[15],100%
same,Inhibition,Rattus norvegicus [6],55%
same,IC50,Homo sapiens [16],3800 nM
same,Cmax,[7],5.5 µM
CCC(OCCc1c2c3c(c(OCc4ccc(-c5ccccc5)cn4)ccc3n1Cc1ccc(Cl)cc1)CC(C)S2)C(=O)O (stereo in doubt; 14e),IC50,Homo sapiens [2],3.5 nM
same,IC50,[4],13 nM
same,IC50,Homo sapiens [16],1800 nM
CCC(OCCc1c2c3c(c(OCc4ccc(-c5ccccc5)cn4)ccc3n1Cc1ccc(Cl)cc1)CC(C)S2)C(=O)O (stereo in doubt; 14f),IC50,Homo sapiens [2],10 nM
same,IC50,[4],150 nM
same,IC50,Homo sapiens [16],16000 nM
CCC(OCCc1c2c3c(c(OCc4ccc(-c5ccccc5)cn4)ccc3n1Cc1ccc(Cl)cc1)CC(C)S2)C(=O)O (stereo in doubt; 14g),IC50,Homo sapiens [2],4 nM
same,IC50,[4],8 nM
same,IC50,Homo sapiens [16],1000 nM
CCC(OCCc1c2c3c(c(OCc4ccc(-c5ccccc5)cn4)ccc3n1Cc1ccc(Cl)cc1)CC(C)S2)C(=O)O (stereo in doubt; 14h),IC50,Homo sapiens [2],17 nM
same,IC50,[4],80 nM
same,IC50,Homo sapiens [16],4800 nM
CC(C)(C)Sc1c(CC(C)(C)C(=O)O)n(Cc2ccc(Cl)cc2)c2ccc(OCc3ccc4ccccc4n3)cc12 [QUIFLAPON],IC50,Homo sapiens [17],3 nM
same,ED50,Rattus norvegicus [18],0.16 mg/kg
same,inhibition in vivo at 0.3 mg/kg,[13],46%
same,inhibition in vivo at 0.3 mg/kg,[19],44%
CC(c1cc2ccccc2s1)N(O)C(N)=O (stereo not given) [ZILEUTON],IC50,Homo sapiens [9],1060 nM
same,IC50,"Homo sapiens [16]; Homo sapiens, Blood",2000 nM
